Measurements from ChEMBL document CHEMBL2040734, “Benzothiazoles: search for anticancer agents” (2012).

Tests used:
Assay type in all cases: functional
DU-145 = assay: Cytotoxicity against human DU145 cells assessed as cell growth at 0.01 uM after 48 hrs by sulforhodamine B assay; conditions: DU-145, 48 h, read-out: Activity
Method in brief: (§1)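 NCI-60 five-dose screen. Cells were grown in RPMI 1640 with 5% FBS and 2 mM L-glutamine and preincubated 24 h. Compound (DMSO stock) was tested at 0.01, 0.1, 1, 10 and 100 µM for 48 h at 37 °C. Cells were fixed in situ with cold TCA (final 10%) and stained with 0.4% SRB. A515 was read, and percent growth was calculated against time-zero and control plates.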

MDA-MB-468 = assay: Cytotoxicity against human MDA-MB-468 cells assessed as cell growth at 0.01 uM after 48 hrs by sulforhodamine B assay; conditions: MDA-MB-468, 48 h, read-out: Activity
NCI-H460 [1] = assay: Cytotoxicity against human NCI-H460 cells assessed as cell growth at 0.1 uM after 48 hrs by sulforhodamine B assay; conditions: NCI-H460, 48 h, read-out: Activity
HCT-116 [2] = assay: Cytotoxicity against human HCT116 cells assessed as cell growth at 0.1 uM after 48 hrs by sulforhodamine B assay; conditions: HCT-116, 48 h, read-out: Activity
Method in brief: (§2)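 Five-dose NCI panel run at 0.01, 0.1, 1, 10 and 100 µM. Cells were in RPMI 1640 with 5% FBS and 2 mM L-glutamine, seeded at 5000–40,000 cells/well and pre-incubated 24 h. Drug was diluted from a DMSO stock into medium with 50 µg/ml gentamicin. Exposure was 48 h at 37 °C, 5% CO2. Cells were fixed with cold TCA and stained with 0.4% SRB, read at 515 nm. Percent growth came from time-zero, control and test absorbances.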

HT-29 = assay: Cytotoxicity against human HT-29 cells assessed as cell growth at 0.1 uM after 48 hrs by sulforhodamine B assay; conditions: HT-29, 48 h, read-out: Activity; method in brief: as §2
UACC-62 [3] = assay: Cytotoxicity against human UACC62 cells assessed as cell growth at 100 uM after 48 hrs by sulforhodamine B assay; conditions: UACC-62, 48 h, read-out: Activity
UO-31 = assay: Cytotoxicity against human UO31 cells assessed as cell growth at 0.1 uM after 48 hrs by sulforhodamine B assay; conditions: UO-31, 48 h, read-out: Activity
NCI-H460 [4] = assay: Cytotoxicity against human NCI-H460 cells assessed as cell growth at 1 uM after 48 hrs by sulforhodamine B assay; conditions: NCI-H460, 48 h, read-out: Activity
UACC-62 [5] = assay: Cytotoxicity against human UACC62 cells assessed as cell growth at 1 uM after 48 hrs by sulforhodamine B assay; conditions: UACC-62, 48 h, read-out: Activity
RPMI-8226 [6] = assay: Cytotoxicity against human RPMI8226 cells assessed as cell growth at 10 uM after 48 hrs by sulforhodamine B assay; conditions: RPMI-8226, 48 h, read-out: Activity
CAKI-1 [7] = assay: Cytotoxicity against human Caki1 cells assessed as cell growth at 10 uM after 48 hrs by sulforhodamine B assay; conditions: CAKI-1, 48 h, read-out: Activity; method in brief: as §1
BT-549 = assay: Cytotoxicity against human BT549 cells assessed as cell growth at 10 uM after 48 hrs by sulforhodamine B assay; conditions: BT-549, 48 h, read-out: Activity; method in brief: as §1
A549 = assay: Cytotoxicity against human A549 cells assessed as cell growth at 100 uM after 48 hrs by sulforhodamine B assay; conditions: A549, 48 h, read-out: Activity; method in brief: as §1
HCT-116 [8] = assay: Cytotoxicity against human HCT116 cells assessed as cell growth at 10 '-5 M after 48 hrs by sulforhodamine B assay; conditions: HCT-116, 48 h, read-out: Activity
Method in brief: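 Primary one-dose screen across the NCI 60-line panel at 10 µM. Cells were grown in RPMI 1640 with 5% FBS and 2 mM L-glutamine and held 24 h before drug. Drug was diluted from a DMSO concentrate. Exposure was 48 h at 37 °C, 5% CO2. Cells were fixed with TCA and stained with SRB, with absorbance read at 515 nm. Percent growth was calculated against time-zero and untreated control.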

SF-539 [9] = assay: Cytotoxicity against human SF539 cells assessed as cell growth at 10 '-5 M after 48 hrs by sulforhodamine B assay; conditions: SF-539, 48 h, read-out: Activity
CAKI-1 [10] = assay: Cytotoxicity against human Caki1 cells assessed as cell growth at 10 '-5 M after 48 hrs by sulforhodamine B assay; conditions: CAKI-1, 48 h, read-out: Activity
Method in brief: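 Primary NCI-60 single-dose screen at 10 µM. Cells were grown in RPMI 1640 with 5% FBS and 2 mM L-glutamine and plated 24 h before drug addition. Compound was solubilized in DMSO, then exposed for 48 h at 37 °C under 5% CO2. Cells were TCA-fixed and stained with SRB, and absorbance was read at 515 nm. Growth was expressed relative to time-zero and untreated controls.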

RPMI-8226 [11] = assay: Growth inhibition of human RPMI8226 cells after 48 hrs by sulforhodamine B assay; conditions: RPMI-8226, 48 h; for CC50: read-out: LC50 (the source's name)
Method in brief: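 Leukemia suspension lines were grown in RPMI 1640 with 5% FBS and 2 mM L-glutamine and plated at 5000–40,000 cells/well with 24 h preincubation. They were treated at 0.01, 0.1, 1, 10 and 100 µM (DMSO stock) for 48 h at 37 °C. Settled cells were fixed with 80% TCA (16% final) and stained with 0.4% SRB in 1% acetic acid, then read at 515 nm. GI50 was calculated against time-zero and control wells.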

HOP-62 = assay: Growth inhibition of human HOP62 cells after 48 hrs by sulforhodamine B assay; conditions: HOP-62, 48 h; for CC50: read-out: LC50 (the source's name)
Method in brief: (§3)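 Adherent NCI-60 lines were grown in RPMI 1640 with 5% FBS and 2 mM L-glutamine, plated at 5000–40,000 cells/well and preincubated 24 h. They were then exposed to five concentrations (0.01–100 µM, from a DMSO stock) for 48 h at 37 °C, 5% CO2. Cells were fixed with cold TCA (10% final, 60 min, 4 °C) and stained with 0.4% SRB. Dye was solubilized in 10 mM Tris base and A515 read. GI50 was derived from time-zero, control and treated absorbances.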

OVCAR-4 = assay: Growth inhibition of human OVCAR4 cells after 48 hrs by sulforhodamine B assay; conditions: OVCAR-4, 48 h; method in brief: as §3
PC-3 = assay: Growth inhibition of human PC3 cells after 48 hrs by sulforhodamine B assay; conditions: PC-3, 48 h; for CC50: read-out: LC50 (the source's name); method in brief: as §3
HCT-15 = assay: Cytotoxicity against human HCT15 cells assessed as cell growth at 0.01 uM after 48 hrs by sulforhodamine B assay; conditions: HCT-15, 48 h, read-out: Activity; method in brief: as §2
SF-539 [12] = assay: Cytotoxicity against human SF539 cells assessed as cell growth at 0.01 uM after 48 hrs by sulforhodamine B assay; conditions: SF-539, 48 h, read-out: Activity

Q: Which growth at 0.01 µM (DU-145) does the source give for `Cc1ccc2nc(Nc3c(C)cccc3C)sc2c1` here?
A: 104%

Q: What about the growth at 0.01 µM (MDA-MB-468) of the same compound?
A: 88%

Q: What about the growth at 0.1 µM (NCI-H460 [1]) of the same compound?
A: 103%

Q: What about the growth at 0.1 µM (HCT-116 [2]) of the same compound?
A: 103%

Q: And the growth at 0.1 µM (HT-29)?
A: 92%

Q: What about the growth at 100 µM (UACC-62 [3]) of the same compound?
A: 37%

Q: And the growth at 0.1 µM (UO-31)?
A: 97%

Q: And the growth at 1 µM (NCI-H460 [4])?
A: 81%

Q: What about the growth at 1 µM (UACC-62 [5]) of the same compound?
A: 52%

Q: And the growth at 10 µM (RPMI-8226 [6])?
A: 55%

Q: And the growth at 10 µM (CAKI-1 [7])?
A: 27%

Q: What about the growth at 10 µM (BT-549) of the same compound?
A: 46%

Q: And the growth at 100 µM (A549)?
A: 69%

Q: What about the growth at 10 µM (HCT-116 [8]) of the same compound?
A: 19.4%

Q: What about the growth at 10 µM (SF-539 [9]) of the same compound?
A: 45.3%

Q: And the growth at 10 µM (CAKI-1 [10])?
A: 22.1%

Q: What about the GI50 (RPMI-8226 [11]) of the same compound?
A: > 100 µM

Q: And the TGI (RPMI-8226 [11])?
A: > 100 µM

Q: What about the CC50 (RPMI-8226 [11]) of the same compound?
A: > 100 µM

Q: And the GI50 (HOP-62)?
A: 3.86 µM

Q: What about the TGI (HOP-62) of the same compound?
A: > 100 µM

Q: What about the CC50 (HOP-62) of the same compound?
A: > 100 µM

Q: And the GI50 (OVCAR-4)?
A: > 100 µM

Q: And the LC50 (OVCAR-4)?
A: > 100 µM

Q: And the TGI (OVCAR-4)?
A: > 100 µM

Q: What about the TGI (PC-3) of the same compound?
A: > 100 µM

Q: And the CC50 (PC-3)?
A: > 100 µM

Q: And the growth at 0.01 µM (HCT-15)?
A: 95%

Q: And the growth at 0.01 µM (SF-539 [12])?
A: 99%

Q: `Clc1cccc(Cl)c1Nc1nc2cccc(Cl)c2s1` was tested. Which growth at 0.01 µM (DU-145) did it give?
A: 106%

Q: What about the growth at 0.01 µM (MDA-MB-468) of the same compound?
A: 89%

Q: And the growth at 0.1 µM (NCI-H460 [1])?
A: 96%

Q: What about the growth at 0.1 µM (HCT-116 [2]) of the same compound?
A: 99%

Q: And the growth at 0.1 µM (HT-29)?
A: 96%

Q: What about the growth at 100 µM (UACC-62 [3]) of the same compound?
A: -94%

Q: What about the growth at 0.1 µM (UO-31) of the same compound?
A: 56%

Q: What about the growth at 1 µM (NCI-H460 [4]) of the same compound?
A: 67%

Q: And the growth at 1 µM (UACC-62 [5])?
A: 51%

Q: What about the growth at 10 µM (RPMI-8226 [6]) of the same compound?
A: -19%

Q: And the growth at 10 µM (CAKI-1 [7])?
A: -90%

Q: And the growth at 10 µM (BT-549)?
A: -86%

Q: And the growth at 100 µM (A549)?
A: -55%

Q: What about the growth at 10 µM (HCT-116 [8]) of the same compound?
A: -87.1%

Q: What about the growth at 10 µM (SF-539 [9]) of the same compound?
A: -47.5%

Q: What about the growth at 10 µM (CAKI-1 [10]) of the same compound?
A: -10.6%

Q: What about the GI50 (RPMI-8226 [11]) of the same compound?
A: 0.829 µM

Q: What about the TGI (RPMI-8226 [11]) of the same compound?
A: 5.05 µM

Q: And the CC50 (RPMI-8226 [11])?
A: > 100 µM

Q: And the GI50 (HOP-62)?
A: 1.27 µM

Q: What about the TGI (HOP-62) of the same compound?
A: 2.62 µM

Q: What about the CC50 (HOP-62) of the same compound?
A: 5.38 µM

Q: What about the GI50 (OVCAR-4) of the same compound?
A: 0.708 µM

Q: And the LC50 (OVCAR-4)?
A: 5.05 µM

Q: What about the TGI (OVCAR-4) of the same compound?
A: 2.14 µM

Q: What about the GI50 (PC-3) of the same compound?
A: 0.526 µM

Q: And the TGI (PC-3)?
A: 2.3 µM

Q: And the CC50 (PC-3)?
A: 6.81 µM

Q: And the growth at 0.01 µM (HCT-15)?
A: 93%

Q: What about the growth at 0.01 µM (SF-539 [12]) of the same compound?
A: 97%
